The entries come from a sample that favours hits as a whole.
Diaph inh CS – counter-screen for diaphorase-based assays: diaphorase inhibitors and chemical oxidizers; diaphorase resazurin-to-resorufin fluorescence, NADH, 16 min; bacterial (C. kluyveri) enzyme, not human; inhibition, % at 20 µM; hit rate 0.69% among 190,000; AID 1217;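 active = primary screen inhibition at 20 µM above a set limit, cut at about 50% in these data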;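 note: plate controls were DMSO with full reaction for no effect and wells lacking NADH for full effect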
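Assay system: diaphorase enzyme from Clostridium kluyveri; Input: enzyme working solution with 0.14 U/mL diaphorase; Timing: 16 min at room temperature; Technique: resorufin fluorescence, excitation 544 nm, emission 590 nm; Benchmarks: positive control minus NADH, DMSO neutral control.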
L major viab – inhibitors of Leishmania major promastigote growth | inhibition, % at 10 µM | Leishmania major promastigotes, resazurin fluorescence viability | hit rate 9% among 200,000;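 note: promastigotes grown with compound for 44 hours at 28 °C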
G6PDH counter – inhibits Leuconostoc G6PDH, flagging false hits in G6PDH-based assays | Purified L. mesenteroides G6PDH, diaphorase/resazurin coupled fluorescence, 45 min | inhibition, % at 5 µM | hit rate 0.12% among 200,000 | AID 1020
DTT redox prof – compounds producing H2O2 with reducing agent – biochemical, NIH compound library profiling, artefact control for MLSCN library redox annotation, primary screen. DTT-dependent redox cycling H2O2, phenol red/HRP absorbance; 100% = 100 µM peroxide control, 0% = buffer. activation, % at 10 µM. hit rate 0.03% among 200,000;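 active = activation of at least 50% relative to the plate's high and low controls in the primary single-dose screen; inactive = activation below 50%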;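 note: compound incubated with DTT at 0.8 mM final as the reducing agent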
PfG6PD inh – PfG6PD (Plasmodium falciparum) enzyme inhibition; PfGluPho enzyme, NADPH resazurin-diaphorase fluorescence; inhibition, % at 20 µM; hit rate 0.78% among 350,000; AID 504690;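 active = inhibition reaching at least a set limit at 20 µM in the primary screen, cut at about 59% in these data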;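 note: 0% = DMSO wells with substrate and 100% = DMSO wells lacking glucose-6-phosphate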
Diaph act CS – activates diaphorase or chemically reduces, flagging diaphorase assay artifacts | Diaphorase/resazurin coupled assay, resorufin fluorescence, 16 min; stronger effect = higher value; 1 = vehicle wells, 0 = NADH-free wells | activation factor at 20 µM | hit rate 0.005% among 190,000;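 active = diaphorase activity raised at least twofold by the compound at 20 µM; inactive = activation factor below 2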
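Material: purified diaphorase enzyme from Clostridium kluyveri / Medium: HEPES pH 7.4 buffer with MgCl2 and Tween 20 / Schedule: enzyme reaction of 16 min at room temperature / Measured by: resorufin fluorescence, excitation 544 nm, emission 590 nm / Evaluation: rise in resorufin formation, marking diaphorase activation or chemical reduction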
Numbers without * were called inactive; . = not tested or not shown. Cut-off read from the data, not from the text of the source, unless noted: active = inhibition above about 50%; inactive = the rest.

SMILES | Diaph inh CS | L major viab | G6PDH counter | DTT redox prof | PfG6PD inh | Diaph act CS
O=C(c1cc(COc2c(F)cccc2F)on1)N(Cc1ccccc1)CC1CC1 | . | . | . | . | 11 | .
CCOC(=O)c1cnc2ccc(OCC)cc2c1NCCCN1CCOCC1 | . | . | . | . | 30 | .
CCCNS(=O)(=O)c1ccc(OCC(=O)N2CCOCC2)cc1 | 13 | -5 | 0 | 1 | -6 | 0.9
COc1ccc(C(c2nnnn2CS(=O)(=O)c2ccc(C)cc2)N2CCN(Cc3ccccc3)CC2)cc1 (stereo not given) | . | 63* | . | 2 | 9 | .
Cc1ccnc(Sc2ccc([N+](=O)[O-])cc2[N+](=O)[O-])n1 | 0 | 100* | -1 | -1 | 12 | 1
O=C(N/N=C/c1cc(Br)c(Br)s1)c1ccncc1 | -5 | 98* | 0 | -1 | 19 | 1.1
CC(C)(C)n1nnnc1C(c1ccc(C(F)(F)F)cc1)N(Cc1ccc(F)cc1)Cc1ccco1 (stereo not given) | 16 | 77* | -3 | 1 | 10 | 0.8
O=C(c1cnn2c(C(F)(F)F)cc(-c3ccccc3)nc12)N1CCCCC1c1cccnc1 (stereo not given) | 28 | 52* | 6 | 0 | 5 | 0.7
NC(=S)N/N=C\c1c(OCc2ccccc2Cl)ccc2ccccc12 | 11 | 64* | -8 | 0 | 7 | 0.9
CC1CCCCN1CCNC(=O)c1ccc2c(=O)n(CCc3ccccc3)c(=O)[nH]c2c1 (stereo not given) | 14 | 63* | 1 | 0 | 5 | 0.9
Cc1ccn(C(C)CC(=O)Nc2ccc(-c3ccno3)cc2)n1 (stereo not given) | . | . | . | . | 6 | .
COc1ccc(-c2cc(C(F)(F)F)n3nc(C(=O)NCCN4CCOCC4)cc3n2)cc1 | 0 | 10 | 14 | -1 | -12 | 1
Nc1nc2nc(-c3ccccc3)cc(C(F)(F)F)c2s1 | . | . | . | . | 7 | .
OC1CCCN(Cc2ccc3ccc4cccc5ccc2c3c45)C1 (stereo not given) | 4 | 78* | 9 | -5 | 18 | 1
Cc1cc(C(=O)CN2CCCCC2)c(C)n1-c1ccc(F)cc1 | 13 | 12 | 15 | 0 | 14 | 0.9
OC(COCc1ccc2c(c1)OCO2)CN1CCCCC1 (stereo not given) | -10 | -7 | 5 | 0 | -13 | 1.1
COc1ccc(CN2CCCCC2C(=O)Nc2ccc(OC)c(OCC(C)C)c2)cc1OC (stereo not given) | -2 | 0 | 0 | 3 | 5 | 1
CC(C)NC(=O)CN(C(=O)CCC(=O)Nc1ccccn1)c1ccc(F)c(Cl)c1 | 14 | 1 | -2 | 2 | -15 | 0.9
Cc1ccc(C)c(NC(=O)COC(=O)c2ccc3c(c2)OCCO3)c1 | . | . | . | . | -15 | .
CC(C)CC(N=Cc1c(O)c2ccccc2oc1=O)C(=O)O (stereo not given) | 7 | -6 | 4 | 0 | 5 | 0.9
O=C(CNC(=O)c1ccccc1F)N/N=C/c1cc(Br)ccc1OC(=O)/C=C/c1ccco1 | 24 | 87* | 1 | 0 | 20 | 0.8
O=C(CSc1ccc(Cl)cc1)Nc1ccccc1N1CCN(C(=O)c2ccccc2)CC1 | 15 | 72* | 0 | -1 | 5 | 0.8
CCC(C)(C)NC(=O)CN(C(=O)CCC(=O)Nc1ccccn1)c1ccc(F)c(Cl)c1 | 17 | 90* | 0 | 0 | 17 | 0.8
Cc1ccccc1-n1c(SC/C(O)=C(\C#N)c2nc3ccccc3[nH]2)nnc1-c1ccncc1 | 43 | -6 | -1 | 0 | -1 | 0.6
CC1(C)C(O)=C(c2nc3ccccc3[nH]2)C(=N)N1c1ccccc1 | 12 | 82* | 0 | -8 | -18 | 0.9
SMILES | Diaph inh CS | L major viab | G6PDH counter | DTT redox prof | PfG6PD inh | Diaph act CS
Cc1ccc(C)c(N2CCN(C(=O)c3ccc4nc(-c5ccco5)c(-c5ccco5)nc4c3)CC2)c1 | 24 | 82* | 11 | 4 | 13 | 0.8
CCOC(=O)C1=C(C)Nc2sc(C(=O)c3ccc(C)cc3)c(N)c2C1c1ccc(C(=O)OC)cc1 (stereo not given) | 26 | 81* | -2 | 1 | -1 | 0.7
CN1CCN(Cc2cccc(Oc3ccc(Cl)cc3)c2)CC1 | 6 | 100* | -4 | 0 | 22 | 0.9
O=C(/C=C/c1ccccc1)NC(NC(=S)Nc1cc(Cl)ccc1Cl)C(Cl)(Cl)Cl (stereo not given) | -10 | 99* | -1 | 2 | 6 | 1.1
COc1c(F)c(F)c(C(=O)Nc2ccccc2N2CCN(C(=O)C(C)C)CC2)c(F)c1F | 7 | 51* | 0 | 0 | -15 | 0.9
COc1ccc2c(c1)Cc1sc(NC(C)=O)nc1-2 | 23 | 1 | -15 | 1 | 7 | 0.8
Oc1cccc2ccc[n+](CC(O)Cn3c4ccccc4c4ccccc43)c12 (stereo not given) | -8 | 91* | -4 | 0 | 25 | 1.1
COc1ccc(NC(=O)CSc2n[nH]c(N)n2)cc1OC | -18 | -8 | 0 | 0 | 5 | 1.2
C/C(=N\N1CCN(c2ccccc2)CC1)c1ccncc1 | 4 | -5 | 14 | 0 | -3 | 1
COc1ccccc1-c1n[nH]c(=S)n1Cc1ccco1 | 5 | -2 | 0 | 0 | . | 1
CCOC(=O)c1ccc(S(=O)(=O)n2c(CN3CCCCC3)nc3ccccc32)cc1 | 19 | 52* | -7 | 3 | 6 | 0.8
O=C1CC(=O)N(Cc2ccco2)C(=O)N1 | 4 | -8 | 1 | -3 | 4 | 1
CC(=O)c1cccc(NC(=O)COC(=O)c2n[nH]c3ccccc23)c1 | 1 | 3 | -5 | 0 | -2 | 1
CCNc1nc(N2CCCC2)nc(N2CCCC2)n1 | -6 | 73* | 22 | 0 | -12 | 1.1
CCCn1c(NCc2cc(C)ccc2O)nc2ccccc21 | 22 | 77* | -2 | 0 | -4 | 0.8
Cc1cc(C)nc(/N=C2\NC(=O)CC(C(=O)O)N2c2cccc(Cl)c2)n1 (stereo not given) | -3 | -1 | 4 | -2 | . | 1
COc1ccc(C(c2nnnn2Cc2ccccc2)N2CCN(C(=O)c3ccco3)CC2)cc1 (stereo not given) | 9 | 58* | 6 | 1 | -11 | 0.9
Cc1ccc(C2C(C#N)=C(N)Oc3cc(N)ccc32)cc1 (stereo not given) | . | . | . | . | -6 | .
CCOc1ccc(N(CC(=O)N/N=C/c2ccc(OC(C)C)cc2)S(C)(=O)=O)cc1 | 18 | -4 | 1 | 0 | 10 | 0.8
COc1ccc(/C=C/C(=O)N2CCCc3ccccc32)c(OC)c1 | . | . | . | . | 10 | .
COc1cccc(NC(=O)N2CCN(c3cccc(C)c3C)CC2)c1 | 18 | 81* | -6 | 2 | 22 | 0.8
CCSc1nnc(C)c2ccccc12 | 14 | 0 | -1 | 0 | 17 | 0.9

Screens as filed in PubChem BioAssay.
